Assay outcomes as filed in PubChem.
Compounds with a hit are over-represented: about 2.9% of the library has one in this group of screens.
Kir21 inh = Kir2.1 (mouse) channel inhibition; P35561; HEK293-Kir2.1, FluxOR thallium flux fluorescence; active compounds read low; B-score at 10 µM; 310,000 compounds, 0.85% hits; AID 1672;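 active = fluorescence ratio B-score at or below minus 3 SD of library scores, with starting-brightness B-score within 2 SD, cut at about -4.2 in these data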;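 also: channel flux triggered by added potassium and thallium sulfate stimulus; B-score of peak minus minimum fluorescence over baseline after thallium stimulus; more negative B-score means stronger Kir2.1 block with less thallium influx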
TRPC4 act = opens the mouse TRPC4 cation channel; HEK293 TRPC4beta/mu-opioid, Fluo4 calcium fluorescence; active compounds read high; AID 2237; B-score at 10 µM; 310,000 compounds, 0.49% hits; Q9QUQ5;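 active = B-score above 5 SD of library B-scores, and initial fluorescence ratio not above library mean plus 5 SD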;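 also: positive B-score marks a calcium rise read as TRPC4 activation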
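Assay system – TRPC4beta and mu-opioid receptor HEK293 stable cells · Measured by – Fluo4 fluorescence, kinetic · Schedule – dye loading 45 min room temperature, 110 s kinetic read · Read-out – B-scored integrated calcium fluorescence ratio · Controls – buffer and maximal DAMGO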
TRPC4 block = inhibitors of mouse TRPC4 channel | Q9QUQ5 | HEK293 TRPC4beta/mu-opioid, DAMGO-evoked Fluo4 calcium flux; active compounds read low | B-score at 10 µM | 300,000 compounds, 0.39% hits;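 active = B-score over 3 SD under the library average, no early fluorescence shift, positive overall ratio signal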
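Test system – stable TRPC4beta/mu-opioid receptor HEK293 cells · Probe or stimulus – DAMGO, a submaximal dose followed by a maximal one · Dosing – one concentration per compound · Signal – Fluo4 calcium fluorescence by kinetic imaging, 5 s 1 Hz baseline · Evaluation – per-well B score of integrated baseline-normalized Fluo4 ratio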
TRPC6 act = mouse TRPC6 channel activation; HEK293-TRPC6 membrane potential dye fluorescence; active compounds read high; B-score at 10 µM; 310,000 compounds, 0.13% hits; AID 2550;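 active = B-score of the integrated fluorescence ratio above library mean plus 3 SD, and starting fluorescence ratio within library mean plus 5 SD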;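 also: higher score means more depolarization so channel activation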
Target sequence (Q61143 whole entry, looked up): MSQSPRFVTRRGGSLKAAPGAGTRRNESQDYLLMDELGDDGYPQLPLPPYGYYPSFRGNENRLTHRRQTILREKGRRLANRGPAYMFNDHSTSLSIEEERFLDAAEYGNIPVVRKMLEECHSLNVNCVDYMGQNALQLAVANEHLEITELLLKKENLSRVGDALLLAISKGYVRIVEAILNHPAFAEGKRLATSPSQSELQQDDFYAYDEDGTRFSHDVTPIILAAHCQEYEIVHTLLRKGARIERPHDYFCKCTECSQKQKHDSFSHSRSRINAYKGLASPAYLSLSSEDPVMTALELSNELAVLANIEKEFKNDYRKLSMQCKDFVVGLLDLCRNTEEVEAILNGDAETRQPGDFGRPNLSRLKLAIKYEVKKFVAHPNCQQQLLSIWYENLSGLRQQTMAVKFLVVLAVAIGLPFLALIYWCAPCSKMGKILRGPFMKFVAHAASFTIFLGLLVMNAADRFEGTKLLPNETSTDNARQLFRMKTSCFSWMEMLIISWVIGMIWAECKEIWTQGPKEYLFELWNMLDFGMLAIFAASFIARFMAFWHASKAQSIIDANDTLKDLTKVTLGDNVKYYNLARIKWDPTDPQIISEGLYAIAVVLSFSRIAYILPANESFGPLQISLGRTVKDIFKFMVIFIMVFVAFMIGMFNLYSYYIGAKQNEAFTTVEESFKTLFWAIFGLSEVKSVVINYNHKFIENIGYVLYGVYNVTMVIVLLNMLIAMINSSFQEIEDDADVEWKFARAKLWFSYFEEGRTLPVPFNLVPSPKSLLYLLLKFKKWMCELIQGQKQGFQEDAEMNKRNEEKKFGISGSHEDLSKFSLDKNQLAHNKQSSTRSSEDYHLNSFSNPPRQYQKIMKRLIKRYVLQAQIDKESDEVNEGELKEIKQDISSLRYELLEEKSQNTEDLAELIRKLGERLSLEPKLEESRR
TRPC4 PAM = allosteric potentiators of mouse TRPC4 channel. B-score at 10 µM. 310,000 compounds, 0.42% hits. Q9QUQ5. HEK293 TRPC4beta/mu-opioid, DAMGO EC20, Fluo-4 Ca2+ flux; active compounds read high. AID 2227;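 active = B-score of calcium response area above 5 SD of library B-scores, with initial fluorescence ratio within 5 SD of library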;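 also: B-score of integrated fluorescence ratio over time as area under calcium response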
TRPC6 inhibitor = mouse TRPC6 channel inhibition | Q61143 | HEK293-TRPC6, membrane potential dye, ACh-evoked depolarization; active compounds read low | B-score at 10 µM | 310,000 compounds, 1.1% hits | AID 2553;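 active = B-score under library mean minus 3 SD, initial fluorescence not abnormally high, positive integrated signal ratio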;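 also: B-score derived from integrated fluorescence ratio over the kinetic read; more negative B-score means stronger inhibition of depolarization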
* marks the source's active call; other numbers are inactive results; i = inactive.

SMILES | Kir21 inh | TRPC4 act | TRPC4 block | TRPC6 act | TRPC4 PAM | TRPC6 inhibitor
CSCC(C)N1CCC(Oc2cccc(C(=O)NCc3ccccn3)c2)CC1 (stereo not given) | 1.2 | i | i | i | i | -5.7*
CCOc1ccccc1NC(=O)c1ccccc1-c1nc(-c2ccccc2)no1 | -0.81 | i | i | i | i | i
Cc1ccc(NC(=S)N2CCC(NC(=O)c3ccc(F)cc3)CC2)cc1C | 0 | i | i | i | i | i
CCCCC(c1nnnn1CC1CCCO1)N1CCN(c2nc3ccccc3s2)CC1 (stereo not given) | -0.21 | 88* | i | i | i | i
O=C(CN1CCN(S(=O)(=O)c2cc(Cl)ccc2Cl)CC1)Nc1ccc2c(c1)OCCO2 | 0.27 | 57* | i | i | i | -5.6*
COc1ccc(OC)c(/C=C(\C)C(=O)c2c(C)cc(C)[nH]c2=O)c1 | -0.05 | i | i | i | i | i
CC(C)(C)C1=CC(=O)C(=O)C(C(C)(C)C)=C1 | -8.6* | i | i | i | i | i
CC(C)(C)c1ccc(CN2C3=NCCCN3c3ccccc32)cc1 | -3.9 | i | i | i | i | i
Cc1ccc2[nH]c(C(=O)N3CCN(c4cccc(Cl)c4)CC3)cc2c1 | -0.2 | i | i | i | i | i
O=C(CCNC(=O)c1ccc(Br)cc1)Nc1ccccc1N1CCCCC1 | -1.2 | i | -6* | i | i | i
OC(CNCc1ccc(F)cc1)(c1ccccc1)c1ccc(F)cc1 (stereo not given) | -6.5* | i | i | i | i | i
Cc1onc(-c2ccccc2)c1C(=O)NNC(=S)NC(=O)/C=C/c1ccccc1 | 1.3 | 59* | -7* | i | i | i
S=c1[nH]nc(-c2ccncc2)n1/N=C/C=C/c1ccco1 | 1.1 | i | i | i | i | i
CCCc1ncc(C(O)(c2ccccc2)c2ccc(C)cc2)n1C (stereo not given) | -2.1 | i | i | i | i | i
CC1(C)C(=O)OC(C(=O)c2ccc(C(C)(C)C)cc2)C(C)(C)C1=O (stereo not given) | 0.16 | i | i | i | 13* | i
CN1CCc2c(C#N)c(N3CCCCC3)nc(NCc3ccccc3)c2C1 | 0.02 | i | i | i | 13* | i
CNCCCC1Sc2ccccc2Oc2ccccc21 (stereo not given) | -6* | i | i | i | i | i
CCOc1ccc(S(=O)(=O)Nc2cccc(C(=O)NCC(c3ccccc3)N(C)C)c2)cc1 (stereo not given) | -1.6 | 198* | i | i | i | i
CCC(=O)NC(c1ccc(Cl)cc1Cl)c1ccc2cccnc2c1O (stereo not given) | 0.75 | i | i | i | i | i
Cc1ccc(C)c(CSc2nnc(-c3cccs3)n2Cc2ccco2)c1 | -5* | i | i | i | i | i
Cc1csc2c(N3CCN(C(=O)Nc4ccccc4)CC3)ncnc12 | 1.1 | 185* | i | i | i | i
NC(=O)CN1C(=O)NC2(CCOc3ccccc32)C1=O (stereo not given) | -0.87 | i | i | i | i | i
O=C(CC1=NCCNC(c2ccccc2)C1)c1ccccc1O (stereo not given) | -6* | i | i | i | 10* | i
CC(NC(=O)CNC(=S)N(Cc1cccs1)C1CCCC1)c1ccccc1 (stereo not given) | 1.1 | i | i | i | i | i
COC(=O)[C@@]1(Cc2ccc(F)cc2)[C@H]2c3cc(C(=O)N(C)C)n(CCc4ccc(OC)c(Br)c4)c3C[C@H]2CN1C(=O)c1ccccc1 | -1.4 | i | i | i | i | i
SMILES | Kir21 inh | TRPC4 act | TRPC4 block | TRPC6 act | TRPC4 PAM | TRPC6 inhibitor
O=C(NCCN1C(=O)S/C(=C\c2ccccc2)C1=O)c1cc(S(=O)(=O)N2CCOCC2)c(Cl)cc1Cl | 0.28 | i | i | i | i | i
O=C(CN1C(=O)CCS(=O)(=O)c2ccccc21)Nc1ccccc1F | -2.5 | i | i | i | i | i
C=CCN(CC=C)CCOc1ccccc1 | 1.1 | i | i | i | 12* | i
CCOc1ccc(CCNC(=O)COC(=O)c2ccc(C)c([N+](=O)[O-])c2)cc1OCC | 0 | i | i | i | i | i
O=C(Nc1cccc(Cl)c1)N1CCN(C/C=C/c2ccccc2)CC1 | -1.9 | i | i | i | 26* | i
CCN(CC)CCSc1nc2ccc(OC)cc2[nH]1 | -0.59 | 124* | i | i | i | i
COc1cc(CNc2ccc(O)cc2)cc(Br)c1OCc1ccccc1 | -0.52 | i | i | i | i | i
Cc1cc(Cl)ccc1OCC(=O)Nc1ccccc1C(=O)N1CCOCC1 | -4.5* | i | i | i | i | i
CCc1sc(C(=O)NCCCn2ccnc2)cc1Br | -0.27 | i | i | i | i | i
C=CCn1c(SCC(=O)NC23CC4CC(CC(C4)C2)C3)nc2cc(C(=O)O)ccc2c1=O | 1.8 | i | i | i | i | i
Cc1[nH][nH]c(=O)c1C(c1ccc(-c2cccc(C(=O)O)c2)o1)c1c(C)[nH][nH]c1=O | 0.03 | i | i | i | i | i
CCC[n+]1cn(/C(C(=S)Nc2cccc(Cl)c2C)=C(/[O-])c2ccc(OC)c(OC)c2)c2ccccc21 | 0.09 | i | i | i | i | i
Fc1ccc(-n2cc(CNCCc3cccnc3)c(-c3ccccc3Cl)n2)cc1 | -0.09 | 124* | i | i | i | i
CN(C)CCCN(C(=O)c1ccc(S(=O)(=O)N2CCCCCC2)cc1)c1nc2c(F)cccc2s1 | -0.59 | 54* | -6* | i | i | i
Cc1ccc(CSc2nnc(-c3cccc(S(=O)(=O)N4CCOCC4)c3)n2C2CCCC2)cc1 | -0.01 | i | i | i | 18* | i
CN(C)CCCOc1cccc(Cl)c1 | 0.12 | 64* | i | i | 32* | i
C1=C(CCNCC2CC2)CCCC1 | 1.3 | i | i | i | i | i
CCN1CCN(c2ncc(C(=O)Nc3cc(Cl)ccc3OC)c3ccccc23)CC1 | -1.5 | i | i | i | 12* | i
COc1cc(OC)c(OC)cc1CN1CCCC(C(=O)c2ccccc2SC)C1 (stereo not given) | -1.7 | i | i | i | i | i
O=C(NC(=S)NNC(=O)c1cccs1)c1ccco1 | -0.59 | i | i | i | i | i
Cc1cc(C)c(C)c(S(=O)(=O)NCc2ccco2)c1C | -7.7* | i | i | i | 26* | i
CC(C)Cc1ccc(CN2CCCC(NC(=O)c3cccc(-n4cnnc4)c3)C2)cc1 (stereo not given) | 0.06 | i | i | i | i | i
